# Experimental data taken from ChEMBL document CHEMBL2346582, “Guanidino anthrathiophenediones as G-quadruplex binders: uptake, intracellular localization, and anti-Harvey-Ras gene activity in bladder cancer cells” (J Med Chem, 2013).
# Calls of active or inactive are those of the source. The rule behind the calls is not given here.
# Assays:
# [1] = system: HEK293; assay: Cytotoxicity against human HEK293 cells expressing wild type HRAS at 1 to 30 uM after 72 hrs by resazurin assay; format: cell-based; settings: HEK293, 72 h
# How it was run: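 Cells seeded at 3000 per well the day before treatment, grown in DMEM with 10% FBS. Ligand added at 1, 2.5, 5, 10, 20, 30 μM for 72 h. Viability measured by resazurin and expressed as % of untreated cells; mean of three independent measurements. IC50 is the concentration reducing proliferation by 50%.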
# [2] = system: T-24; assay: Binding affinity to wild type HRAS quadruplex DNA in human T24 cells assessed as reduction in gene expression compound treated for 24 hrs prior to transfection measured 72 hrs post transfection by dual-luciferase reporter gene assay relative to control; format: cell-based
# [3] = system: T-24; assay: Cellular uptake in human T24 cells assessed as accumulation in nucleoli at 2.5 uM after 2 hrs by propidium iodide staining-based confocal microscopic analysis; format: ADME, cell-based; settings: t-24, 2 h
# How it was run: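 T24 cells plated (3 × 10^5) on coverslips and treated after 24 h with 2.5 μM ligand for 2 h. Fixed in 3% paraformaldehyde and permeabilized with Triton X-100. Cytoplasm immunostained for DRP1 with FITC secondary; nuclei stained with propidium iodide plus RNase A. Ligand red fluorescence excited at 543 nm; confocal Z-sections at 2 μm intervals.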
# [4] = species on record: Homo sapiens; assay: Thermal stabilization of human telomeric G-quadruplex FAM-TTAGGGTTAGGGTTAGGGTTAGGG-TAMRA DNA assessed as change in melting temperature at 1:5 DNA:ligand ratio by FRET assay
# How it was run: (§1)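 FRET melting of 200 nM dual-labelled quadruplex in 50 mM Tris-HCl with KCl (100 mM for htelo and hras-1, 10 mM for KRAS and hras-2). Ligand at r = 5 ([ligand]/[quadruplex]; hras-2 tabulated at r = 4). Samples held 5 min at 20 °C, then heated 1 °C/min to 95 °C. ΔTM is the TM with ligand minus TM without ligand (±0.5 K). For hras-1 both biphasic transitions are given.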
# [5] = species on record: Mus musculus; assay: Thermal stabilization of mouse KRAS G-quadruplex FAM-GCGGGAGGGAGGGAAGGAGGGAGGGAGGGAG-TAMRA DNA assessed as change in melting temperature at 1:5 DNA:ligand ratio by FRET assay; how it was run: as §1
# [6] = system: T-24; assay: Cellular uptake in human T24 cells after 4 hrs by FACS flow cytometric analysis in presence of dynasore; format: ADME, cell-based; settings: t-24, 4 h
# How it was run: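 T24 cells pretreated 30 min with 80 μM dynasore, then exposed to 5 μM ligand for 4 h. Analysed by flow cytometry (488 nm laser, FL3 680 nm channel), at least 10,000 cells.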
# [7] = Binding affinity to human telomeric G-quadruplex FAM-TTAGGGTTAGGGTTAGGGTTAGGG-TAMRA DNA assessed as quenching of fluorescence emission by FRET titration assay
# How it was run: (§2)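 FRET titration of 200 nM oligonucleotide dual-labelled at its ends with carboxyfluorescein (donor) and tetramethylrhodamine (acceptor), in 50 mM Tris-HCl with KCl (100 mM for htelo and hras-1, 10 mM for KRAS and hras-2). Ligand binding quenches the emission, mainly the acceptor at 580 nm. The fraction of filled sites was fitted to the Hill equation to give apparent KD and the Hill coefficient.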
# [8] = system: NIH3T3; assay: Cellular uptake in mouse NIH/3T3 cells at 0.5 to 10 uM after 10 mins to 8 hrs by flow cytometric analysis; format: ADME, cell-based; settings: nih3t3, 10 µM
# How it was run: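 Flow cytometric uptake of 10 μM ligand over time (15 min, 1, 2, 6, 8 h; T24, and up to 8 h in NIH 3T3 and 293). Cells plated at 5 × 10^4 per well the day before. Ligand fluorescence detected in FL3 (680 nm), at least 10,000 cells acquired.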
# [9] = Binding affinity to human HRAS1 G-quadruplex FAM-TCGGGTTGCGGGCGCAGGGCACGGGCG-TAMRA DNA assessed as quenching of fluorescence emission by FRET titration assay; how it was run: as §2
# [10] = system: NIH3T3; assay: Cellular uptake in mouse NIH/3T3 cells after 4 hrs by FACS flow cytometric analysis in presence of cytochalasin D; format: ADME, cell-based; settings: nih3t3, 4 h
# [11] = system: T-24; assay: Cellular uptake in human T24 cells at 0.5 to 10 uM after 8 hrs by flow cytometric analysis; format: ADME, cell-based; settings: t-24, 8 h
# How it was run: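 Cells plated at 5 × 10^4 per well and treated next day with ligand at […] for 8 h. Then trypsinized, resuspended in PBS and analysed by flow cytometry (488 nm excitation, FL3 680 nm, log scale), at least 10,000 cells per sample. Uptake read from intrinsic ligand red fluorescence.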
# [12] = system: T-24; assay: Binding affinity to interleukin-8 promoter DNA in human T24 cells at 0.5 to 5 uM treated for 24 hrs prior to transfection measured 72 hrs post transfection by dual-luciferase reporter gene assay relative to control; format: cell-based; settings: in the assay text read “5 uM” for “0.5 to 5 uM”
# How it was run: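 T24 cells pretreated 24 h with ligand (0.5, 2.5, 5 μM). Then co-transfected with jet-PEI: firefly reporter (250 ng/well), either HRAS promoter wild type, HRAS promoter with 4 point mutations in the quadruplex motifs, or IL-8 promoter, plus CMV-Renilla (10 ng/well). Dual-Glo read 72 h post-transfection. Firefly/Renilla expressed as T/C × 100 relative to untreated cells.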
# [13] = system: T-24; assay: Cell cycle arrest in human T24 cells assessed as accumulation at G2/M phase at 10 uM after 48 to 72 hrs by FACS analysis relative to control; format: functional
# How it was run: (§3)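 T24 cells treated with 10 μM ligand for 48 or 72 h. Fixed 1 h at 4 °C in 70% ethanol, then stained with propidium iodide 0.05 mg/mL plus RNase A 0.1 mg/mL for 30 min at room temperature. Analysed by FACS (FL2). Phase percentages compared with control by t-test (p < 0.05).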
# [14] = species on record: Homo sapiens; assay: Thermal stabilization of human HRAS1 G-quadruplex FAM-TCGGGTTGCGGGCGCAGGGCACGGGCG-TAMRA DNA assessed as change in melting temperature at 1:5 DNA:ligand ratio by FRET assay; how it was run: as §1
# [15] = system: T-24; assay: Antiproliferative activity against human T24 cells by trypan blue assay; format: functional, cell-based
# [16] = system: T-24 (human); assay: Cell cycle arrest in human T24 cells expressing mutant HRAS assessed as accumulation at G2/M phase at 10 uM after 24 hrs by FACS analysis
# [17] = system: T-24; assay: Cell cycle arrest in human T24 cells assessed as accumulation at G0/G1 phase at 10 uM after 48 to 72 hrs by FACS analysis relative to control; format: functional; how it was run: as §3
# [18] = system: HEK293; assay: Cell cycle arrest in human HEK293 cells expressing wild type HRAS assessed as accumulation at G2/M phase at 10 uM after 24 hrs by FACS analysis; format: functional, cell-based
# How it was run: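 HEK293 cells (wild-type HRAS) treated with ligand for 24 h. Ethanol-fixed, stained with propidium iodide/RNase A, and analysed by FACS (FL2) for G0/G1, S and G2/M fractions.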
# [19] = system: NIH3T3; assay: Cellular uptake in mouse NIH/3T3 cells assessed as accumulation in nucleoli at 2.5 uM after 4 hrs by propidium iodide staining-based confocal microscopic analysis; format: ADME, cell-based; settings: nih3t3, 4 h
# How it was run: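 NIH 3T3 cells on coverslips treated with 2.5 μM ligand for 2 or 4 h. Fixed with paraformaldehyde, DRP1 immunostained (FITC), nuclei stained with propidium iodide. Confocal imaging with 543 nm excitation of ligand fluorescence.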
smiles,measurement,setting,value
N=C(N)NCCCNc1c2c(c(NCCNC(=N)N)c3ccsc13)C(=O)c1ccccc1C2=O,IC50,[1],20 µM
same,Activity,[2],Dose-dependent effect
same,Drug uptake,[3],Active
same,deltaTm,[4],21 K
same,deltaTm,[5],27 K
same,Drug uptake,[6],Active
same,Kd,[7],320 nM
same,Drug uptake,[8],Active
same,Kd,[9],360 nM
same,Drug uptake,[10],Active
same,Drug uptake,[11],Active
same,Activity,[12],inactive
same,Activity,[13],12%
same,deltaTm,[14],13 K
same,Activity,[15],inactive
same,Activity,[16],Active
same,Activity,[17],63%
same,Activity,[18],inactive
N=C(N)NCCCNc1c2c(c(NCCCNC(=N)N)c3sccc13)C(=O)c1ccccc1C2=O,IC50,[1],> 30 µM
same,Activity,[2],Dose-dependent effect
same,Drug uptake,[3],Active
same,deltaTm,[4],21 K
same,deltaTm,[5],33 K
same,Drug uptake,[6],Active
same,Kd,[7],130 nM
same,Drug uptake,[8],Active
same,Kd,[9],300 nM
same,Drug uptake,[10],Active
same,Drug uptake,[11],Active
same,Drug uptake,[19],Active
same,Activity,[12],inactive
same,Activity,[13],12%
same,deltaTm,[14],19 K
same,Activity,[15],inactive
same,Activity,[16],Active
same,Activity,[17],63%
same,Activity,[18],inactive
N=C(N)NCCNc1c2c(c(NCCNC(=N)N)c3sccc13)C(=O)c1ccccc1C2=O,IC50,[1],> 30 µM
same,Activity,[2],Dose-dependent effect
same,Drug uptake,[3],Active
same,deltaTm,[4],14 K
same,deltaTm,[5],15 K
same,Drug uptake,[6],Not Active
same,Kd,[7],150 nM
same,Drug uptake,[8],Active
same,Kd,[9],340 nM
same,Drug uptake,[10],Active
same,Drug uptake,[11],Active
same,Drug uptake,[19],Active
same,Activity,[12],inactive
same,Activity,[13],12%
same,deltaTm,[14],12 K
same,Activity,[15],inactive
same,Activity,[16],Active
same,Activity,[17],63%
same,Activity,[18],inactive
N=C(N)NCCCCNc1c2c(c(NCCCCNC(=N)N)c3sccc13)C(=O)c1ccccc1C2=O,IC50,[1],> 30 µM
same,Activity,[2],Dose-dependent effect
same,deltaTm,[4],34 K
same,deltaTm,[5],35 K
same,Drug uptake,[6],Active
same,Kd,[7],180 nM
same,Drug uptake,[8],Active
same,Kd,[9],210 nM
same,Drug uptake,[10],Active
same,Drug uptake,[11],Active
same,Drug uptake,[19],Active
same,Activity,[12],inactive
same,Activity,[13],12%
same,deltaTm,[14],20 K
same,Activity,[15],inactive
same,Activity,[16],Active
same,Activity,[17],63%
same,Activity,[18],inactive
N=C(N)NCCCNc1c2c(c(NCCNC(=N)N)c3sccc13)C(=O)c1ccccc1C2=O,IC50,[1],> 30 µM
same,Activity,[2],Dose-dependent effect
same,Drug uptake,[3],Active
same,deltaTm,[4],23 K
same,deltaTm,[5],28 K
same,Drug uptake,[6],Not Active
same,Kd,[7],330 nM
same,Drug uptake,[8],Active
same,Kd,[9],280 nM
same,Drug uptake,[10],Active
same,Drug uptake,[11],Active
same,Drug uptake,[19],Active
same,Activity,[12],inactive
same,Activity,[13],12%
same,deltaTm,[14],16 K
same,Activity,[15],inactive
same,Activity,[16],Active
same,Activity,[17],63%
same,Activity,[18],inactive
